# Legend:
# PTP1B-OX(P) = experiment: SPR; format: binding; conditions: 14-3-3ζ 5000 nM (Fig. 2c), HBS-N pH 7.4, 25 °C
# In short: (§1)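 His-PTP1B (1–321) kept in TCEP. For oxidized, phosphorylated form: H2O2 oxidation (250 μM, 10 min, RT), desalting into reductant-free kinase buffer, AKT phosphorylation 16 h at 30°C. Captured on Ni2+-activated NTA chip (2.7 μM injected); reference cell had no NiCl2. 14-3-3ζ in HBS-N pH 7.4 injected at 30 μl/min, 3 min dissociation, 2 M NaCl regeneration, 25 °C.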
# reduced PTP1B (PTP1B-R) = experiment: SPR; format: binding; conditions: 14-3-3ζ 5000 nM (Fig. 2c), HBS-N pH 7.4, 25 °C
# In short: as §1
# reduced PTP1B = experiment: in vitro pull-down of reduced PTP1B with 14-3-3ζ; format: binding; conditions: 50 nM PTP1B-R, 5 μM 14-3-3ζ, pH 7.4, 2 hours at 4°C, immunoblot
# In short: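 Bacterial His-PTP1B (1–321) kept in 1 mM TCEP; GST-14-3-3ζ purified on glutathione agarose. Reduced PTP1B 50 nM with 14-3-3ζ 5 μM in HEPES binding buffer (BSA, Tween, pH 7.4), 2 h at 4°C. Glutathione agarose capture 1 h at 4°C, three washes, SDS-PAGE; immunoblot with anti-PTP1B and anti-GST.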
# [1] = system: PTP1B–14-3-3ζ association; format: cell-based
# 14-3-3ζ = experiment: pTyr loop derived-peptide pulldown from HEK293T lysates, iTRAQ LC-MS/MS; format: binding, human
# PTP1B [2] = experiment: cysteinyl-labeling assay; format: cell-based; conditions: EGF 100 ng/ml, indicated times; three independent experiments
# PTP1B [3] = experiment: PTP1B catalytic activity; format: cell-based; conditions: EGF 100 ng/ml, pNPP, N=3 independent experiments
compound,measurement,setting,value
"14-3-3ζ: bacterially expressed, purified GST-14-3-3-ζ protein","SPR binding of 14-3-3ζ to oxidized, phosphorylated PTP1B",PTP1B-OX(P),specifically binds to PTP1B in its oxidized and phosphorylated inactive state
same,SPR binding of 14-3-3ζ to active reduced PTP1B,reduced PTP1B (PTP1B-R),not to the active reduced form of the enzyme
same,"interaction of 14-3-3ζ with reduced PTP1B, in vitro pull-down",reduced PTP1B,no interaction occurred with reduced PTP1B
"CC(=O)N[C@@H](CS)C(=O)O [NAC, N-acetylcysteine, reference compound]","PTP1B–14-3-3ζ association in cells, NAC","[1]; NAC 1 mM, 1 h, EGF stimulation, two independent experiments (Fig. 1d)",Redox-dependent association between PTP1B and 14-3-3ζ was confirmed
CKNRNRYRDVS [pTyr loop-derived-peptide],enrichment of 14-3-3ζ by peptide bait (iTRAQ),"14-3-3ζ; HEK293T lysate, 90 minutes at 4 °C, vs cysteine control beads","one of the most abundant proteins, and the most abundant 14-3-3 isoform"
same,nature of interaction of unphosphorylated loop peptide with 14-3-3ζ,14-3-3ζ; concluded from SPR compared with MS analysis,occurs indirectly via a protein intermediate
"EGF: epidermal growth factor, 100 ng/ml, used to activate EGFR",PTP1B–14-3-3ζ association following EGF,"[1]; EGF 100 ng/ml, 0-10 min, HEK293T, three independent experiments",transient association between PTP1B and 14-3-3ζ between 2 to 5 minutes
same,"reversible oxidation (biotinylation) of PTP1B, EGF",PTP1B [2],PTP1B biotinylation was detected in a transient manner at 1 and 2 minutes
same,PTP1B activity after EGF 10 min,PTP1B [3],mostly recovered
